{
  "source": "ChEMBL document CHEMBL1126811",
  "about": "“Fluorinated and iodinated dopamine agents: D2 imaging agents for PET and SPECT” (J Med Chem, 1993)",
  "key": {"D(2) dopamine receptor": {"molecular_target": "D(2) dopamine receptor (Rattus norvegicus, UniProt P61169)", "sequence (P61169 whole entry)": "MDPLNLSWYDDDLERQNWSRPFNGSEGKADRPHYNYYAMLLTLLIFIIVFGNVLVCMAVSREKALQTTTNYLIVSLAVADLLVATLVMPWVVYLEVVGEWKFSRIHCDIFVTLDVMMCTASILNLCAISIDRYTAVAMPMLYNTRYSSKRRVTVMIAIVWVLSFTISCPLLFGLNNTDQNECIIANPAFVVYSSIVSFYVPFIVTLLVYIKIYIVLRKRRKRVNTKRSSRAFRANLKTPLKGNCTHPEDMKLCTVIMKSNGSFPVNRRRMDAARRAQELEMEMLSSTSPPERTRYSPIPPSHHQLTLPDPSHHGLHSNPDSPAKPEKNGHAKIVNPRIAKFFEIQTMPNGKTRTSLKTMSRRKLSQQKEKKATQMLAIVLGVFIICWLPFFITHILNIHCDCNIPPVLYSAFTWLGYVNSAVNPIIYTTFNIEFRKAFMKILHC", "experiment": "Inhibition constant against dopamine receptor D2 in rat", "outline": "(§1)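 Filtered on protamine-pretreated (0.2%) GF/B filters, washed with cold 50 mM Tris-HCl pH 7.4, gamma-counted. Nonspecific binding defined with 10 μM (+)-butaclamol. Scatchard and competition data fitted by iterative nonlinear least squares.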"}, "Rattus norvegicus [1]": {"species_on_record": "Rattus norvegicus", "format": "functional, Striatum, Membrane"}, "Rattus norvegicus [2]": {"species_on_record": "Rattus norvegicus", "format": "functional, Striatum, Membrane", "remark": "listed apart in the source"}, "Rattus norvegicus [3]": {"species_on_record": "Rattus norvegicus", "experiment": "Inhibition constant on radiolabeled [125I]FIDA1 binding to rat striatal membranes", "design": "species or system Striatum, Membrane", "outline": "as §1"}, "Rattus norvegicus [4]": {"species_on_record": "Rattus norvegicus", "experiment": "Inhibition constant on radiolabeled [125I]FIDA2 binding to rat striatal membranes", "design": "species or system Striatum, Membrane", "outline": "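Rat striatal membrane homogenate (40–60 μg protein) incubated with 125I-labeled ligand ± competitors in 0.2 mL assay buffer, 15 min at 37 °C with stirring. Filtered on protamine-pretreated (0.2%) GF/B filters, washed with cold 50 mM Tris-HCl pH 7.4, gamma-counted. Nonspecific binding defined with 10 μM (+)-butaclamol. Scatchard and competition data fitted by iterative nonlinear least squares.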"}},
  "data": [
    {"compound": "CCN1CCC[C@H]1CNC(=O)c1c(OC)ccc(S(N)(=O)=O)c1I", "note": "[IODOSULPIRIDE]", "values": [
      {"measurement": "Ki", "setting": "D(2) dopamine receptor", "value": 1.5, "unit": "nM"}
    ]},
    {"compound": "NCCc1c[nH]c2ccc(O)cc12", "note": "[SEROTONIN]", "values": [
      {"measurement": "Ki", "setting": "Rattus norvegicus [1]", "value": "> 5", "unit": "µM"}
    ]},
    {"compound": "CN1[C@@H]2CC[C@H]1C[C@@H](OC(=O)C(CO)c1ccccc1)C2", "note": "(some centres not stated) [ATROPINE]", "values": [
      {"measurement": "Ki", "setting": "Rattus norvegicus [1]", "value": "> 10", "unit": "µM"},
      {"measurement": "Ki", "setting": "Rattus norvegicus [2]", "value": "> 10", "unit": "µM"}
    ]},
    {"compound": "CCN1CCC[C@H]1CNC(=O)c1c(OC)ccc(I)c1O", "note": "[IOLOPRIDE]", "values": [
      {"measurement": "Ki", "setting": "D(2) dopamine receptor", "value": 0.43, "unit": "nM"}
    ]},
    {"compound": "CCN1CCC[C@H]1CNC(=O)c1cc(I)ccc1OC", "note": "[IODOPRIDE]", "values": [
      {"measurement": "Ki", "setting": "D(2) dopamine receptor", "value": 3, "unit": "nM"}
    ]},
    {"compound": "CCN1CCC[C@H]1CNC(=O)c1c(O)c(Cl)cc(Cl)c1OC", "note": "[RACLOPRIDE]", "values": [
      {"measurement": "Ki", "setting": "Rattus norvegicus [3]", "value": 2.31, "unit": "nM"},
      {"measurement": "Ki", "setting": "Rattus norvegicus [4]", "value": 5, "unit": "nM"}
    ]},
    {"compound": "CCN1CCC[C@H]1CNC(=O)c1c(O)c(I)cc(OC)c1OC", "note": "[IOXIPRIDE]", "values": [
      {"measurement": "Ki", "setting": "D(2) dopamine receptor", "value": 0.019, "unit": "nM"}
    ]},
    {"compound": "C=CCN1CC[C@]23c4c5ccc(O)c4O[C@H]2C(=O)CC[C@@]3(O)[C@H]1C5", "note": "[NALOXONE]", "values": [
      {"measurement": "Ki", "setting": "Rattus norvegicus [1]", "value": "> 10", "unit": "µM"},
      {"measurement": "Ki", "setting": "Rattus norvegicus [2]", "value": "> 10", "unit": "µM"}
    ]},
    {"compound": "CCN1CCC[C@H]1CNC(=O)c1cc(I)cc(OC)c1OC", "note": "[EPIDEPRIDE]", "values": [
      {"measurement": "Ki", "setting": "D(2) dopamine receptor", "value": 0.025, "unit": "nM"}
    ]},
    {"compound": "CCN1CCC[C@H]1CNC(=O)c1cc(CCCF)cc(OC)c1OC", "values": [
      {"measurement": "Ki", "setting": "D(2) dopamine receptor", "value": 0.02, "unit": "nM"}
    ]},
    {"compound": "CCCN1CCC[C@@H]2Cc3n[nH]cc3C[C@H]21", "note": "[QUINPIROLE]", "values": [
      {"measurement": "Ki", "setting": "Rattus norvegicus [2]", "value": 8, "unit": "µM"}
    ]},
    {"compound": "CCN1CCC[C@H]1CNC(=O)c1cc(I)cc2c1OCC2", "values": [
      {"measurement": "Ki", "setting": "D(2) dopamine receptor", "value": 0.106, "unit": "nM"}
    ]},
    {"compound": "CCN1CCC[C@@H]1CNC(=O)c1cccc(OC)c1OCCF", "values": [
      {"measurement": "Ki", "setting": "D(2) dopamine receptor", "value": 13, "unit": "nM"}
    ]},
    {"compound": "CC(C)(C)[C@@]1(O)CCN2C[C@@H]3c4ccccc4CCc4cccc(c43)[C@H]2C1", "values": [
      {"measurement": "Ki", "setting": "Rattus norvegicus [1]", "value": 0.00105, "unit": "µM"},
      {"measurement": "Ki", "setting": "Rattus norvegicus [2]", "value": 0.0004, "unit": "µM"}
    ]},
    {"compound": "COC(=O)[C@@H]1[C@H]2C[C@H]3c4[nH]c5ccccc5c4CCN3C[C@@H]2CC[C@@H]1O", "note": "[YOHIMBINE]", "values": [
      {"measurement": "Ki", "setting": "Rattus norvegicus [2]", "value": 0.505, "unit": "µM"}
    ]},
    {"compound": "COc1cc(Br)cc(C(=O)NC[C@@H]2CCCN2Cc2ccc(F)cc2)c1OC", "values": [
      {"measurement": "Ki", "setting": "D(2) dopamine receptor", "value": 0.147, "unit": "nM"}
    ]},
    {"compound": "CCc1cc(Cl)c(OC)c(C(=O)NC[C@@H]2CCCN2CC)c1O", "note": "[ETICLOPRIDE]", "values": [
      {"measurement": "Ki", "setting": "Rattus norvegicus [3]", "value": 0.014, "unit": "nM"},
      {"measurement": "Ki", "setting": "Rattus norvegicus [4]", "value": 0.06, "unit": "nM"}
    ]}
  ]
}
